In ChEMBL document CHEMBL4145650, “Napabucasin and Related Heterocycle-Fused Naphthoquinones as STAT3 Inhibitors with Antiproliferative Activity against Cancer Cells” (J Nat Prod, 2018):
Activity calls are given as the source filed them. The calls are words filed in the database; no cut-off is given here.

Assays:
K562 [1] = experiment: Antiproliferative activity against human K562 cells measured after 48 hrs by MTT assay; assay type: functional, cell-based; details: K562, 48 h
Summary of the method: (§1)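 Cells kept in 10% FBS medium with penicillin/streptomycin/L-glutamine at 37 °C, 5% CO2 (MDA-MB-231 in DMEM, K562 in RPMI 1640). Viability read by MTT reduction to formazan after 48 h of exposure. IC50 obtained by nonlinear regression against vehicle control, given as mean ±SD of three independent experiments (n = 2 where footnoted).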

MDA-MB-231 [2] = experiment: Antiproliferative activity against human MDA-MB-231 cells measured after 48 hrs by MTT assay; assay type: functional, cell-based; details: MDA-MB-231, 48 h; summary of the method: as §1
MDA-MB-231 [3] = experiment: Induction of apoptosis in human MDA-MB-231 cells assessed as viable cells at 10 umol/L measured after 6 hrs by annexin-V-FITC/7-AAD staining based flow cytometric analysis (reference value: 97 to 98%); assay type: functional; details: MDA-MB-231, 6 h, read-out: Activity
MDA-MB-231 [4] = experiment: Cell cycle arrest in human MDA-MB-231 cells assessed as accumulation at G1 phase at 3 uM measured after 24 hrs by propidium iodide staining based flow cytometry (reference value: 62%); assay type: functional
MDA-MB-231 [5] = experiment: Cell cycle arrest in human MDA-MB-231 cells assessed as accumulation at sub-G0 phase at 10 uM measured after 24 hrs by propidium iodide staining based flow cytometry (reference value: 3%); assay type: functional
MDA-MB-231 [6] = experiment: Induction of apoptosis in human MDA-MB-231 cells assessed as early apoptotic cells at 10 umol/L measured after 6 hrs by annexin-V-FITC/7-AAD staining based flow cytometric analysis relative to control; assay type: functional
MDA-MB-231 [7] = experiment: Cell cycle arrest in human MDA-MB-231 cells assessed as accumulation at G2 phase at 10 uM measured after 24 hrs by propidium iodide staining based flow cytometry (reference value: 23%); assay type: functional
MDA-MB-231 [8] = experiment: Cell cycle arrest in human MDA-MB-231 cells assessed as accumulation at S phase at 1 uM measured after 24 hrs by propidium iodide staining based flow cytometry (reference value: 12%); assay type: functional
MDA-MB-231 [9] = experiment: Induction of apoptosis in human MDA-MB-231 cells assessed as early apoptotic cells at 10 umol/L measured after 24 hrs by annexin-V-FITC/7-AAD staining based flow cytometric analysis relative to control; assay type: functional
MDA-MB-231 [10] = experiment: Induction of apoptosis in human MDA-MB-231 cells assessed as viable cells at 10 umol/L measured after 4 hrs by annexin-V-FITC/7-AAD staining based flow cytometric analysis (reference value: 97 to 98%); assay type: functional; details: MDA-MB-231, 4 h, read-out: Activity
MDA-MB-231 [11] = experiment: Induction of apoptosis in human MDA-MB-231 cells assessed as early apoptotic cells at 10 umol/L measured after 8 hrs by annexin-V-FITC/7-AAD staining based flow cytometric analysis relative to control; assay type: functional
MDA-MB-231 [12] = experiment: Cell cycle arrest in human MDA-MB-231 cells assessed as accumulation at sub-G0 phase at 1 uM measured after 24 hrs by propidium iodide staining based flow cytometry (reference value: 3%); assay type: functional
MDA-MB-231 [13] = experiment: Induction of apoptosis in human MDA-MB-231 cells assessed as late apoptotic cells at 10 umol/L measured after 8 hrs by annexin-V-FITC/7-AAD staining based flow cytometric analysis relative to control; assay type: functional
MDA-MB-231 [14] = experiment: Cell cycle arrest in human MDA-MB-231 cells assessed as accumulation at G2 phase at 3 uM measured after 24 hrs by propidium iodide staining based flow cytometry (reference value: 23%); assay type: functional
MDA-MB-231 [15] = experiment: Cell cycle arrest in human MDA-MB-231 cells assessed as accumulation at G1 phase at 1 uM measured after 24 hrs by propidium iodide staining based flow cytometry (reference value: 62%); assay type: functional
MDA-MB-231 [16] = experiment: Induction of apoptosis in human MDA-MB-231 cells assessed as late apoptotic cells at 10 umol/L measured after 6 hrs by annexin-V-FITC/7-AAD staining based flow cytometric analysis relative to control; assay type: functional
K562 [17] = experiment: Induction of superoxide generation in human K562 cells at 5 umol/L measured after 24 hrs by DHE staining based flow cytometry; assay type: functional, cell-based
Summary of the method: (§2)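 Cells were treated with compound at 5 μmol/L or DMSO for 24 h, with or without dicoumarol preincubation (5 μmol/L, 30 min), then stained with DHE for 30 min. 2-OH-DHE fluorescence was read by flow cytometry and expressed relative to vehicle control. At least three independent measurements.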

MDA-MB-231 [18] = experiment: Cell cycle arrest in human MDA-MB-231 cells assessed as accumulation at G2 phase at 1 uM measured after 24 hrs by propidium iodide staining based flow cytometry (reference value: 23%); assay type: functional
MDA-MB-231 [19] = experiment: Cell cycle arrest in human MDA-MB-231 cells assessed as accumulation at S phase at 3 uM measured after 24 hrs by propidium iodide staining based flow cytometry (reference value: 12%); assay type: functional
K562 [20] = experiment: Induction of superoxide generation in human K562 cells at 5 umol/L measured after 24 hrs in presence of NQO1 inhibitor dicoumarol by DHE staining based flow cytometry; assay type: functional, cell-based; summary of the method: as §2
MDA-MB-231 [21] = experiment: Induction of apoptosis in human MDA-MB-231 cells assessed as late apoptotic cells at 10 umol/L measured after 24 hrs by annexin-V-FITC/7-AAD staining based flow cytometric analysis relative to control; assay type: functional
MDA-MB-231 [22] = experiment: Cell cycle arrest in human MDA-MB-231 cells assessed as accumulation at G2 phase at 30 uM measured after 24 hrs by propidium iodide staining based flow cytometry (reference value: 23%); assay type: functional
MDA-MB-231 [23] = experiment: Induction of apoptosis in human MDA-MB-231 cells assessed as viable cells at 10 umol/L measured after 8 hrs by annexin-V-FITC/7-AAD staining based flow cytometric analysis (reference value: 97 to 98%); assay type: functional; details: MDA-MB-231, 8 h, read-out: Activity
MDA-MB-231 [24] = experiment: Cell cycle arrest in human MDA-MB-231 cells assessed as accumulation at S phase at 10 uM measured after 24 hrs by propidium iodide staining based flow cytometry (reference value: 12%); assay type: functional
MDA-MB-231 [25] = experiment: Induction of superoxide generation in human MDA-MB-231 cells at 5 umol/L measured after 24 hrs in presence of NQO1 inhibitor dicoumarol by DHE staining based flow cytometry; assay type: functional, cell-based; summary of the method: as §2
MDA-MB-231 [26] = experiment: Cell cycle arrest in human MDA-MB-231 cells assessed as accumulation at G1 phase at 30 uM measured after 24 hrs by propidium iodide staining based flow cytometry (reference value: 62%); assay type: functional
MDA-MB-231 [27] = experiment: Induction of apoptosis in human MDA-MB-231 cells assessed as viable cells at 10 umol/L measured after 24 hrs by annexin-V-FITC/7-AAD staining based flow cytometric analysis (reference value: 97 to 98%); assay type: functional; details: MDA-MB-231, 24 h, read-out: Activity
MDA-MB-231 [28] = experiment: Cell cycle arrest in human MDA-MB-231 cells assessed as accumulation at sub-G0 phase at 3 uM measured after 24 hrs by propidium iodide staining based flow cytometry (reference value: 3%); assay type: functional
MDA-MB-231 [29] = experiment: Cell cycle arrest in human MDA-MB-231 cells assessed as accumulation at sub-G0 phase at 30 uM measured after 24 hrs by propidium iodide staining based flow cytometry (reference value: 3%); assay type: functional
MDA-MB-231 [30] = experiment: Induction of apoptosis in human MDA-MB-231 cells assessed as viable cells at 10 umol/L measured after 2 hrs by annexin-V-FITC/7-AAD staining based flow cytometric analysis (reference value: 97 to 98%); assay type: functional; details: MDA-MB-231, 2 h, read-out: Activity
MDA-MB-231 [31] = experiment: Cell cycle arrest in human MDA-MB-231 cells assessed as accumulation at G1 phase at 10 uM measured after 24 hrs by propidium iodide staining based flow cytometry (reference value: 62%); assay type: functional
MDA-MB-231 [32] = experiment: Induction of superoxide generation in human MDA-MB-231 cells at 5 umol/L measured after 24 hrs by DHE staining based flow cytometry; assay type: functional, cell-based; summary of the method: as §2
MDA-MB-231 [33] = experiment: Cell cycle arrest in human MDA-MB-231 cells assessed as accumulation at S phase at 30 uM measured after 24 hrs by propidium iodide staining based flow cytometry (reference value: 12%); assay type: functional

Row | Structure (SMILES) | IC50 (K562 [1]) | IC50 (MDA-MB-231 [2]) | viability at 10 µM (MDA-MB-231 [3]) | Activity (MDA-MB-231 [4]) | Activity (MDA-MB-231 [5]) | Activity (MDA-MB-231 [6]) | Activity (MDA-MB-231 [7]) | Activity (MDA-MB-231 [8]) | Activity (MDA-MB-231 [9]) | viability at 10 µM (MDA-MB-231 [10]) | Activity (MDA-MB-231 [11]) | Activity (MDA-MB-231 [12]) | Activity (MDA-MB-231 [13]) | Activity (MDA-MB-231 [14]) | Activity (MDA-MB-231 [15]) | Activity (MDA-MB-231 [16]) | Activity (MDA-MB-231 [18]) | Activity (MDA-MB-231 [19]) | Activity (K562 [20]) | Activity (MDA-MB-231 [21]) | also measured
1 | CC(C)=CCC1=C(O)C(=O)c2ccccc2C1=O [LAPACHOL] | > 10000 nM | > 10 µM |  |  |  |  |  |  |  |  |  |  |  |  |  |  |  |  |  |  | 
2 | CC1(C)CCC2=C(O1)c1ccccc1C(=O)C2=O [LAPACHONE] | 1600 nM | 4.3 µM | 90% | 63% | 3% | 4% | 27% | 14% | 15% | 93% | 7% | 4% | 8% | 21% | 62% | 7% | 20% | 14% | inactive | 48% | Activity (K562 [17]): inactive; Activity (MDA-MB-231 [22]): 24%; viability at 10 µM (MDA-MB-231 [23]): 86%; Activity (MDA-MB-231 [24]): 18%; Activity (MDA-MB-231 [25]): inactive; Activity (MDA-MB-231 [26]): 57%; viability at 10 µM (MDA-MB-231 [27]): 38%; Activity (MDA-MB-231 [28]): 3%; Activity (MDA-MB-231 [29]): 3%; viability at 10 µM (MDA-MB-231 [30]): 97%; Activity (MDA-MB-231 [31]): 53%; Activity (MDA-MB-231 [32]): inactive; Activity (MDA-MB-231 [33]): 16%
3 | O=C1C(=O)c2ccoc2-c2ccccc21 | 2800 nM | 1.8 µM | 91% | 59% | inactive | 4% | 24% | 15% | 15% | 95% | 6% | 3% | 8% | 25% | 64% | 6% | 19% | 15% | inactive | 54% | Activity (MDA-MB-231 [22]): 22%; viability at 10 µM (MDA-MB-231 [23]): 87%; Activity (MDA-MB-231 [24]): 15%; Activity (MDA-MB-231 [25]): Active; Activity (MDA-MB-231 [26]): 62%; viability at 10 µM (MDA-MB-231 [27]): 32%; Activity (MDA-MB-231 [28]): inactive; Activity (MDA-MB-231 [29]): inactive; viability at 10 µM (MDA-MB-231 [30]): 96%; Activity (MDA-MB-231 [31]): 60%; Activity (MDA-MB-231 [32]): Active; Activity (MDA-MB-231 [33]): 14%
